In ChEMBL document CHEMBL3734666, “Lipophilic vancomycin aglycon dimer with high activity against vancomycin-resistant bacteria” (2015):
In brackets after ≈: the same amount, converted by molar mass. Activity calls are given as the source filed them. No cut-off for these calls is given here.

Assays:
Staphylococcus aureus [1] = assay: Bacteriostatic activity against methicillin-resistant Staphylococcus aureus ATCC 33591 at 2 to 4 uM measured within 6 hrs; assay type: functional, organism-based
Staphylococcus aureus [2] = assay: Bacteriostatic activity against methicillin-resistant Staphylococcus aureus ATCC 33591 at 2 to 4 uM measured after 6 hrs; assay type: functional, organism-based
Staphylococcus aureus [3] = assay: Antibacterial activity against methicillin-resistant Staphylococcus aureus ATCC 33591 infected in human whole blood assessed as bacterial burden at 4 uM after 3 hrs (reference value: 7.0 log10 CFU/ml); assay type: functional
Staphylococcus aureus [4] = assay: Antibacterial activity against methicillin-sensitive Staphylococcus aureus after 24 hrs by broth micro dilution assay; assay type: functional
Procedure, shortened: (§1)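 MIC read against vancomycin-sensitive staphylococci (MSSA, MRSA) and enterococci (VSE), plus vancomycin-resistant staphylococci (VISA) and enterococci (VRE).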

Staphylococcus aureus [5] = assay: Antibacterial activity against methicillin-resistant Staphylococcus aureus ATCC 33591 after 24 hrs by broth micro dilution assay; assay type: functional; conditions: ATCC 33591, 24 h; procedure, shortened: as §1
Enterococcus faecium [6] = assay: Antibacterial activity against vancomycin-sensitive Enterococcus faecium after 24 hrs by broth micro dilution assay; assay type: functional
Staphylococcus aureus [7] = assay: Antibacterial activity against vancomycin-intermediate-resistant Staphylococcus aureus […] after 24 hrs by broth micro dilution assay; assay type: functional; procedure, shortened: as §1
Enterococcus faecium [8] = assay: Antibacterial activity against vancomycin-resistant Enterococcus faecium ATCC 51559 after 24 hrs by broth micro dilution assay; assay type: functional; conditions: ATCC 51559, 24 h; procedure, shortened: as §1
[9] = Binding affinity to N,N'-diacetyl-Lys-D-Ala-D-Ala (unknown origin) by UV-difference spectroscopy
Procedure, shortened: (§2)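 Binding constants (Ka) measured by UV-difference spectroscopy with the model ligands N,N′-diacetyl-Lys-D-Ala-D-Ala (sensitive) and N,N′-diacetyl-Lys-D-Ala-D-Lac (resistant).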

[10] = Binding affinity to N,N'-diacetyl-Lys-D-Ala-D-Lac (unknown origin) by UV-difference spectroscopy; procedure, shortened: as §2
Staphylococcus aureus [11] = assay: Antibacterial activity against methicillin-resistant Staphylococcus aureus ATCC 33591 infected in human whole blood assessed as bacterial burden at 2 uM after 3 hrs (reference value: 7.0 log10 CFU/ml); assay type: functional
Enterococcus faecium [12] = assay: Inhibition of peptidoglycan biosynthesis in vancomycin-resistant Enterococcus faecium ATCC 51559 assessed as accumulation of UDP-MurNAc-pp at 5 uM after 60 mins by mass spectrometric analysis; assay type: functional, organism-based
Staphylococcus aureus [13] = assay: Bactericidal activity against methicillin-resistant Staphylococcus aureus ATCC 33591 assessed as reduction in bacterial burden at 4 uM measured within 3 hrs by time-kill assay; assay type: functional
Procedure, shortened: (§3)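 Time-kill assay on MRSA starting near 8log₁₀ CFU/mL, with compound at 2 and 4 µM. Viable counts were taken over 24 h, including a 3 h point, with a detection limit of <50 CFU/mL.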

Staphylococcus aureus [14] = assay: Bactericidal activity against methicillin-resistant Staphylococcus aureus ATCC 33591 assessed as reduction in bacterial burden at 4 uM measured within 24 hrs by time-kill assay; assay type: functional, organism-based; procedure, shortened: as §3

CN[C@@H](CC(C)C)C(=O)N[C@H]1C(=O)N[C@@H](CC(N)=O)C(=O)N[C@H]2C(=O)N[C@H]3C(=O)N[C@H](C(=O)N[C@@H](C(=O)O)c4cc(O)cc(O)c4-c4cc3ccc4O)[C@H](O)c3ccc(c(Cl)c3)Oc3cc2cc(c3O[C@H]2O[C@@H](CO)[C@H](O)[C@@H](O)[C@@H]2O[C@@H]2C[C@@](C)(N)[C@@H](O)[C@@H](C)O2)Oc2ccc(cc2Cl)[C@H]1O
Activity (Staphylococcus aureus [1]): Active | Activity (Staphylococcus aureus [2]): inactive | Activity (Staphylococcus aureus [3]): 1 log10CFU/ml | MIC (Staphylococcus aureus [4]): 0.6 µM (≈ 0.87 µg/mL) | MIC (Staphylococcus aureus [5]): 0.7 µM (≈ 1.01 µg/mL) | MIC (Enterococcus faecium [6]): 0.6 µM (≈ 0.87 µg/mL) | MIC (Staphylococcus aureus [7]): 13 µM (≈ 18.8 µg/mL) | MIC (Enterococcus faecium [8]): 750 µM (≈ 1090 µg/mL) | Ka [9]: 1 ×10⁵ /M | Ka [10]: 5 ×10² /M

CN[C@H](CC(C)C)C(=O)N[C@H]1C(=O)N[C@@H](CC(N)=O)C(=O)N[C@H]2C(=O)N[C@H]3C(=O)N[C@H](C(=O)N[C@H](C(=O)NCCC[N+](C)(C)CCCCCCCC[N+](C)(C)CCCNC(=O)C(F)(F)F)c4cc(O)cc(O)c4-c4cc3ccc4O)[C@H](O)c3ccc(c(Cl)c3)Oc3cc2cc(c3O)Oc2ccc(cc2Cl)[C@H]1O
MIC (Staphylococcus aureus [4]): 1 µM | MIC (Staphylococcus aureus [5]): 1 µM | MIC (Enterococcus faecium [6]): 0.2 µM | MIC (Staphylococcus aureus [7]): 0.5 µM | MIC (Enterococcus faecium [8]): > 100 µM

CCCCCCCCN(CCCNC(=O)[C@H]1NC(=O)[C@@H]2NC(=O)[C@@H](NC(=O)[C@H]3NC(=O)[C@@H](CC(N)=O)NC(=O)[C@@H](NC(=O)[C@@H](CC(C)C)NC)[C@@H](O)c4ccc(c(Cl)c4)Oc4cc3cc(c4O)Oc3ccc(cc3Cl)[C@@H]2O)c2ccc(O)c(c2)-c2c(O)cc(O)cc21)CCCNC(=O)[C@@H]1NC(=O)[C@H]2NC(=O)[C@H](NC(=O)[C@@H]3NC(=O)[C@H](CC(N)=O)NC(=O)[C@H](NC(=O)[C@@H](CC(C)C)NC)[C@H](O)c4ccc(c(Cl)c4)Oc4cc3cc(c4O)Oc3ccc(cc3Cl)[C@H]2O)c2ccc(O)c(c2)-c2c(O)cc(O)cc21
Activity (Staphylococcus aureus [11]): 4.5 log10CFU/ml | MIC (Staphylococcus aureus [4]): 0.6 µM (≈ 1.5 µg/mL) | MIC (Staphylococcus aureus [5]): 0.6 µM (≈ 1.5 µg/mL) | MIC (Enterococcus faecium [6]): 0.5 µM (≈ 1.25 µg/mL) | MIC (Staphylococcus aureus [7]): 0.6 µM (≈ 1.5 µg/mL) | MIC (Enterococcus faecium [8]): 2.5 µM (≈ 6.24 µg/mL) | Ka [9]: 1 ×10⁵ /M | Ka [10]: 5.7 ×10³ /M | inhibition (Enterococcus faecium [12]): Active | Activity (Staphylococcus aureus [13]): 3 log10CFU/ml | Activity (Staphylococcus aureus [14]): Active

CN[C@H](CC(C)C)C(=O)N[C@@H]1C(=O)N[C@H](CC(N)=O)C(=O)N[C@@H]2C(=O)N[C@@H]3C(=O)N[C@@H](C(=O)N[C@H](C(=O)NCCC[N+](C)(C)CCCCCCCC[N+](C)(C)CCCNC(=O)[C@H]4NC(=O)[C@@H]5NC(=O)[C@@H](NC(=O)[C@H]6NC(=O)[C@@H](CC(N)=O)NC(=O)[C@@H](NC(=O)[C@@H](CC(C)C)NC)[C@@H](O)c7ccc(c(Cl)c7)Oc7cc6cc(c7O)Oc6ccc(cc6Cl)[C@@H]5O)c5ccc(O)c(c5)-c5c(O)cc(O)cc54)c4cc(O)cc(O)c4-c4cc3ccc4O)[C@@H](O)c3ccc(c(Cl)c3)Oc3cc2cc(c3O)Oc2ccc(cc2Cl)[C@@H]1O
MIC (Staphylococcus aureus [4]): 0.2 µM | MIC (Staphylococcus aureus [5]): 0.3 µM | MIC (Enterococcus faecium [6]): 0.05 µM | MIC (Staphylococcus aureus [7]): 0.1 µM | MIC (Enterococcus faecium [8]): 48 µM

CN[C@H](CC(C)C)C(=O)N[C@@H]1C(=O)N[C@H](CC(N)=O)C(=O)N[C@@H]2C(=O)N[C@@H]3C(=O)N[C@@H](C(=O)N[C@H](C(=O)NCCCCCCCCNC(=O)[C@H]4NC(=O)[C@@H]5NC(=O)[C@@H](NC(=O)[C@H]6NC(=O)[C@@H](CC(N)=O)NC(=O)[C@@H](NC(=O)[C@@H](CC(C)C)NC)[C@@H](O)c7ccc(c(Cl)c7)Oc7cc6cc(c7O)Oc6ccc(cc6Cl)[C@@H]5O)c5ccc(O)c(c5)-c5c(O)cc(O)cc54)c4cc(O)cc(O)c4-c4cc3ccc4O)[C@@H](O)c3ccc(c(Cl)c3)Oc3cc2cc(c3O)Oc2ccc(cc2Cl)[C@@H]1O
MIC (Staphylococcus aureus [4]): 0.8 µM (≈ 1.92 µg/mL) | MIC (Staphylococcus aureus [5]): 0.6 µM (≈ 1.44 µg/mL) | MIC (Enterococcus faecium [6]): 0.6 µM (≈ 1.44 µg/mL) | MIC (Staphylococcus aureus [7]): 0.2 µM (≈ 0.479 µg/mL) | MIC (Enterococcus faecium [8]): 25.8 µM (≈ 61.8 µg/mL)

CN[C@H](CC(C)C)C(=O)N[C@H]1C(=O)N[C@@H](CC(N)=O)C(=O)N[C@H]2C(=O)N[C@H]3C(=O)N[C@H](C(=O)N[C@H](C(=O)NCCCCCCCCNC(=O)C(F)(F)F)c4cc(O)cc(O)c4-c4cc3ccc4O)[C@H](O)c3ccc(c(Cl)c3)Oc3cc2cc(c3O)Oc2ccc(cc2Cl)[C@H]1O
MIC (Staphylococcus aureus [4]): 1 µM (≈ 1.37 µg/mL) | MIC (Staphylococcus aureus [5]): 2 µM (≈ 2.73 µg/mL) | MIC (Enterococcus faecium [6]): 0.6 µM (≈ 0.82 µg/mL) | MIC (Staphylococcus aureus [7]): 0.6 µM (≈ 0.82 µg/mL) | MIC (Enterococcus faecium [8]): 30.5 µM (≈ 41.7 µg/mL)

CN[C@H](CC(C)C)C(=O)N[C@H]1C(=O)N[C@@H](CC(N)=O)C(=O)N[C@H]2C(=O)N[C@H]3C(=O)N[C@H](C(=O)N[C@H](C(=O)O)c4cc(O)cc(O)c4-c4cc3ccc4O)[C@H](O)c3ccc(c(Cl)c3)Oc3cc2cc(c3O)Oc2ccc(cc2Cl)[C@H]1O [VANCOMYCIN AGLYCON]
MIC (Staphylococcus aureus [4]): 1 µM (≈ 1.14 µg/mL) | MIC (Staphylococcus aureus [5]): 1 µM (≈ 1.14 µg/mL) | MIC (Enterococcus faecium [6]): 1.8 µM (≈ 2.06 µg/mL) | MIC (Staphylococcus aureus [7]): 4 µM (≈ 4.58 µg/mL) | MIC (Enterococcus faecium [8]): > 100 µM

CCCCCCCCN(CCCNC(=O)[C@H]1NC(=O)[C@H]2NC(=O)[C@H](NC(=O)[C@@H]3NC(=O)[C@H](CC(N)=O)NC(=O)[C@H](NC(=O)[C@@H](CC(C)C)NC)[C@H](O)c4ccc(c(Cl)c4)Oc4cc3cc(c4O)Oc3ccc(cc3Cl)[C@H]2O)c2ccc(O)c(c2)-c2c(O)cc(O)cc21)CCCNC(=O)C(F)(F)F
MIC (Staphylococcus aureus [4]): 0.8 µM (≈ 1.17 µg/mL) | MIC (Staphylococcus aureus [5]): 1 µM (≈ 1.47 µg/mL) | MIC (Enterococcus faecium [6]): 0.4 µM (≈ 0.586 µg/mL) | MIC (Staphylococcus aureus [7]): 0.8 µM (≈ 1.17 µg/mL) | MIC (Enterococcus faecium [8]): 6.5 µM (≈ 9.52 µg/mL)
